The results in this text go back to PMC3783524 (ACS chemical biology, 2013).

SMILES strings stand for the structures. Several values for one entry are separate records, joined by “and”; a condition that tells them apart may be missing. Equal entries are not always repeated. Some results are limits rather than exact numbers.

The target of series [1] is T1, DnaK-DnaJ (Escherichia coli, UniProt P0A6Y8). Briefly: DnaJ-stimulated ATPase activity of DnaK. It counts as biochemical. Particulars: result in words. Put shortly:
(§1)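 Purified E. coli DnaK, DnaJ and GrpE (His-tagged, tag removed by TEV) and the synthetic NRLLLTG peptide. DnaK at 0.6 μM unless noted, with co-chaperone at stated levels, in 100 mM Tris-HCl, 20 mM KCl, 6 mM MgCl2, pH 7.4. Test compound added from DMSO stock. Phosphate release read by malachite green adaptation (absorbance 620 nm). Michaelis-Menten fit. Triplicates, three independent experiments.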

In series [2] the target is T2, DnaK-GrpE (Escherichia coli, UniProt P0A6Y8). Briefly: GrpE-stimulated ATPase activity of DnaK. Particulars: for Inhibition of the DnaK-GrpE combination (ATPase): result in words. It counts as biochemical. The method, boiled down:
as §1

The nature of another series: Solubility. The note with it: result in words. Type of series: physicochemical.
Another series addresses DnaK D233A (Escherichia coli, UniProt P0A6Y8, D233A). Briefly: GrpE-stimulation of DnaK control mutant D233A, ATPase assay. It counts as biochemical. The note with it: identical to wild type.
Another series deals with DnaJ (Escherichia coli, UniProt P08622). Briefly: Isothermal calorimetry, binding to DnaJ.
DnaJ, sequence (P08622 whole entry): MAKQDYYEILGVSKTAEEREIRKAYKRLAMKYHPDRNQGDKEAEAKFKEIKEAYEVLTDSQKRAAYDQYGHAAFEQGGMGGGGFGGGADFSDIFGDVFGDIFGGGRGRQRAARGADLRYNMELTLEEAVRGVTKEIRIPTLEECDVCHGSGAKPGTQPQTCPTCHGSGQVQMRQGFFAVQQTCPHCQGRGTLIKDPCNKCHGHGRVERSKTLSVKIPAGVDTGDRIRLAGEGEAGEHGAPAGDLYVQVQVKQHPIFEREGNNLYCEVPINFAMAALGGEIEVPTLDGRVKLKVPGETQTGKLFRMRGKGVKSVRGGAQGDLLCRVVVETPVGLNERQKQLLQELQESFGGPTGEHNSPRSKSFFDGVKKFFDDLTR
Another series has as its target DnaK-peptide (Escherichia coli, UniProt P0A6Y8). Description: Peptide substrate. Particulars: NRLLLTG peptide; result in words. Type of series: biochemical. The method, boiled down:
as §1

The target of series [3] is T3, DnaK (Escherichia coli, UniProt P0A6Y8). Description: Fluorescence polarization, binding of FITC-HLA peptide to DnaK. Particulars: FP assay; result in words. A general note: Polarisation of emitted light reports the rotation of a fluorescent probe.
T3 sequence (P0A6Y8 whole entry): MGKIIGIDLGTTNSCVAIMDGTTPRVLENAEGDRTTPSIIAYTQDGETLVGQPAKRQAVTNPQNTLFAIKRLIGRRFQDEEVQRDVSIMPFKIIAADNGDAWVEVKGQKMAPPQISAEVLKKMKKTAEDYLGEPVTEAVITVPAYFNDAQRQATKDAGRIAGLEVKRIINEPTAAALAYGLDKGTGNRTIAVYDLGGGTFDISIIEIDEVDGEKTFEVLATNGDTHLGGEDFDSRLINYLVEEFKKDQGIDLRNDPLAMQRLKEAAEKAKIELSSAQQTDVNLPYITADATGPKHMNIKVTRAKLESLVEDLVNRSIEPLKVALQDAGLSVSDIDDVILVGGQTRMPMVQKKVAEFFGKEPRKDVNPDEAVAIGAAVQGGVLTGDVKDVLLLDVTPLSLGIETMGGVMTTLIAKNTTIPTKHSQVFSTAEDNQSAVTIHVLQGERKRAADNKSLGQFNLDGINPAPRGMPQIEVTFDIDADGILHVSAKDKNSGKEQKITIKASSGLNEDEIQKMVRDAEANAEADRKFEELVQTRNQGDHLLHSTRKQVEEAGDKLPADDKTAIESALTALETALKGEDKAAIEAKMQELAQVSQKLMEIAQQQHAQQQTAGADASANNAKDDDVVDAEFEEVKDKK
Series [4] addresses T3, DnaK. Briefly: Fluorescence polarization, binding of FAM-ATP to DnaK. Particulars: for Competition with FAM-ATP for binding to DnaK: FP assay, result in words.
In series [5] the target is T3, DnaK. Briefly: Intrinsic ATPase activity of DnaK alone. Particulars: result in words. It counts as biochemical. The method, boiled down: as §1
The next series addresses DnaK M89A (Escherichia coli, UniProt P0A6Y8, M89A). Briefly: GrpE-stimulation of DnaK mutant M89A, ATPase assay. Type of series: biochemical. The note with it: result in words.
In another series the target is GrpE (Escherichia coli, UniProt P09372). Briefly: Isothermal calorimetry, binding to GrpE.
GrpE, sequence (P09372 whole entry): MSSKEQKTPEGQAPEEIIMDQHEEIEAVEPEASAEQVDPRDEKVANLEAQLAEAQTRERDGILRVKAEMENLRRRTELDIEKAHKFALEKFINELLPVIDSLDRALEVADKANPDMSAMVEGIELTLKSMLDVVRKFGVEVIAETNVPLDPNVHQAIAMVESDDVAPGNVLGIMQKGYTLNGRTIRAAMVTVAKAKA
In another series the target is DnaK R56A (Escherichia coli, UniProt P0A6Y8, R56A). Briefly: GrpE-stimulation of DnaK mutant R56A, ATPase assay. It counts as biochemical. Particulars: result in words.
DnaK R56A, sequence (P0A6Y8 whole entry R56A): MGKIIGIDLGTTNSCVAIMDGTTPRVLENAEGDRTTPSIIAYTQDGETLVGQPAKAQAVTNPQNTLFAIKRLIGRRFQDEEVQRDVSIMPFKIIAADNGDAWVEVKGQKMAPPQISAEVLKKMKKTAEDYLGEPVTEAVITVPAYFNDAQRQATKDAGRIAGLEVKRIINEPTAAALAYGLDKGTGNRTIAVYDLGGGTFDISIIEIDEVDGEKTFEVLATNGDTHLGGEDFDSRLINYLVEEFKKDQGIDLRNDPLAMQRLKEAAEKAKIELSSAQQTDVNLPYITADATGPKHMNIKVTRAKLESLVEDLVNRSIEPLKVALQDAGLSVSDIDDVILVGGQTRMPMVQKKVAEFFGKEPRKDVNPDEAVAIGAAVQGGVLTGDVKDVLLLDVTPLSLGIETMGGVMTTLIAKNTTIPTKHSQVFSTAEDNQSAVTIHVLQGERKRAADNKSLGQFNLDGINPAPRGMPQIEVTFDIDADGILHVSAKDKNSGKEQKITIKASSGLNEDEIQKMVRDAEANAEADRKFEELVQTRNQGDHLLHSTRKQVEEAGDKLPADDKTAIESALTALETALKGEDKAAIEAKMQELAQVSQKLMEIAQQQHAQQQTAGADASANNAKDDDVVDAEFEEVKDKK
DnaK R56A, sequence (P09372 whole entry, further chain): as the sequence (P09372 whole entry) above
In series [6] the target is T2, DnaK-GrpE. Description: Fluorescence-quenching assay, physical interaction between DnaK and GrpE. Type of series: binding. The note with it: result in words.
Series [7] addresses T1, DnaK-DnaJ. Briefly: Fluorescence-quenching assay, binding of labeled DnaJ to DnaK. Particulars: not statistically significant (p = 0.07).
In series [8] the target is T3, DnaK. Description: Intrinsic tryptophan fluorescence of DnaK. Type of series: binding. The method, boiled down: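 DnaK (5 μM) held in 25 mM HEPES, 10 mM KCl, 5 mM MgCl2, pH 7.5, with 1 mM ADP or ATP and test compound (e.g. 25 or 100 μM). Incubated 30 min at 37 °C in the dark. Excitation 290 nm; emission scanned 300–450 nm or read at 340 nm. Langmuir fit. Triplicate, three independent experiments.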

Where [9] appears, read: DnaK 5 μM, 25 μM or 100 μM compound.

T2 sequence (P09372 whole entry): as above
T2 sequence (P0A6Y8 whole entry): as the sequence (P0A6Y8 whole entry) above
T1 sequence (P0A6Y8 whole entry): as above
DnaK-peptide, sequence (P0A6Y8 whole entry): as above
DnaK M89A, sequence (P09372 whole entry): as the sequence (P09372 whole entry) above
DnaK M89A, sequence (P0A6Y8 whole entry M89A): as the sequence (P0A6Y8 whole entry R56A) above, with A56R, M89A counted along it
DnaK D233A, sequence (P0A6Y8 whole entry D233A): as the sequence (P0A6Y8 whole entry R56A) above, with A56R, D233A counted along it
DnaK D233A, sequence (P09372 whole entry, further chain): as the sequence (P09372 whole entry) above

As to `O=c1c(O)c(-c2cc(O)c(O)c(O)c2)oc2cc(O)cc(O)c12` [Myr, myricetin], the “Inhibition of the DnaK-DnaJ combination (ATPase)” value at DnaK-DnaJ [1] was “only inhibitors of the DnaK-DnaJ combination”.

As for `CC(=O)O[C@H]1C[C@@H]2CC[C@@H]3[C@H](CC[C@@]4(C)[C@H]3C[C@H]([N+]3(C)CCCCC3)[C@@H]4OC(C)=O)[C@@]2(C)C[C@@H]1[N+]1(C)CCCCC1` [PaBr, pancuronium bromide], the “Inhibition of the DnaK-GrpE combination (ATPase)” value at DnaK-GrpE [2] is given as “only inhibitors of the DnaK-GrpE combination”. Moreover, the Solubility result in “Solubility” is “weakly soluble”.

Take `CCCc1nc2c(C)cc(-c3nc4ccccc4n3C)cc2n1Cc1ccc(-c2ccccc2C(=O)O)cc1` [Tel, telmisartan]: the “Fold increase in Km of GrpE stimulation, DnaK D233A” value at DnaK D233A is ~ 1.5 fold. Further, the “Inhibition of the DnaK-GrpE combination (ATPase)” value on DnaK-GrpE [2] is “only inhibitors of the DnaK-GrpE combination”. For the same molecule, on DnaK-GrpE [2] (wild type DnaK), the “Fold increase in Km of GrpE stimulation, wild type DnaK” value is given as ~ 1.5 fold. Moreover, the “Inhibition of the DnaK-DnaJ combination (ATPase)” value on DnaK-DnaJ [1] is “little activity”. Besides, the Kd on DnaJ and on GrpE was greater than 100 µM in each case. Further, the “Activity against DnaK-peptide substrate combination (ATPase)” value at DnaK-peptide is “little activity”. The “Effect on apparent affinity of DnaK for FITC-HLA” value on DnaK [3] is recorded as “no effect”. Further, the “Competition with FAM-ATP for binding to DnaK” value at DnaK [4] was “interfered with binding”. In addition, the “Effect on FAM-ATP binding, fold” value at DnaK [4] (reduced nucleotide affinity) came to 2 fold. The “Activity against DnaK alone (intrinsic ATPase)” value on DnaK [5] is “little activity”. Moreover, the “Ability to block GrpE-stimulation of DnaK M89A” value at DnaK M89A was “resistant”. Besides, the “Ability to block GrpE-stimulation of DnaK R56A” value on DnaK R56A is listed as “resistant”. On DnaK-GrpE [6], the “Effect on physical interaction between DnaK and GrpE” value was “no effect”.

By IC50 is commonly meant the concentration that gives 50% inhibition. Regarding `COc1cc(C(=O)NS(=O)(=O)c2ccccc2C)ccc1Cc1cn(C)c2ccc(NC(=O)OC3CCCC3)cc12` [Zaf, zafirlukast], the “Weakening of binding of DnaJ to DnaK, fold” value at DnaK-DnaJ [7] was ~ 1.8 fold and ~ 2 fold. Besides, at DnaK-GrpE [2], the IC50 is greater than 200 µM and the “Inhibition of the DnaK-GrpE combination (ATPase)” value is recorded as “weak or no activity”. Also, the “Inhibition of the DnaK-DnaJ combination (ATPase)” value at DnaK-DnaJ [1] is “only inhibitors of the DnaK-DnaJ combination”. Moreover, the “Activity against DnaK-peptide substrate combination (ATPase)” value at DnaK-peptide is “has activity”. For the same molecule, the “Effect on apparent affinity of DnaK for FITC-HLA” value at DnaK [3] is “enhanced the apparent affinity”. Further, the “Competition with FAM-ATP for binding to DnaK” value at DnaK [4] was “unable to compete”. For the same molecule, the “Activity against DnaK alone (intrinsic ATPase)” value on DnaK [5] was “weak or no activity”. Further, at DnaK [8] (Apparent affinity KD for ATP-bound DnaK, ATP-bound DnaK), the Kd was greater than 100 µM. In addition, the Kd at DnaK [8] (Apparent affinity KD for DnaK in the presence of ADP, ADP 1 mM) turned out to be 52 ± 12 µM. Besides, on DnaK [8] (setting [9]), the “Decrease of tryptophan fluorescence intensity at 342 nm” value is listed as ~ 25% and the “Shift of tryptophan fluorescence peak” value is ~ 2 nm. Further, the “Effect on Trp fluorescence in the ATP-bound states” value on DnaK [8] (p = 0.06, result in words) is reported as “no effect”.
